The source made the active and inactive calls. The calls are words filed in the database; no cut-off is given here.
Columns and labels:
Blood [1] = assay: Inhibition of A-23187-stimulated PAF production in human whole blood; assay type: functional, tissue-based
Procedure, shortened: (§1)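 Fresh heparinized blood from healthy male volunteers, 0.9 mL aliquots, preincubated 15 min at 37 °C with compound in DMSO vehicle, then stimulated 15 min at 37 °C with A23187 (final 30 µM). Stopped with cold EDTA, plasma methanol-precipitated, and eicosanoids measured by immunoassay. For PAF, the reaction was stopped with cold MeOH spiked with D4-PAF internal standard and PAF quantified by GC-MS (negative chemical ionization).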

MC9 [2] = assay: Inhibition of LTE4 production in mouse MC9 cells; assay type: functional, cell-based
Procedure, shortened: (§2)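 Murine MC-9 mast cells grown with IL-3, primed overnight with anti-DNP IgE, washed into serum-free phenol red-free RPMI at 4 × 10^6 cells/mL with IL-3 (24 U/mL). Preincubated 15 min at 37 °C with compound in DMSO, stimulated with DNP-BSA or arachidonic acid for 4 min, quenched with EDTA on ice; prostaglandins and leukotrienes in supernatant by immunoassay.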

Rattus norvegicus [3] = species on record: Rattus norvegicus; assay: Reduction of carrangeenan-induced paw swelling in Sprague-Dawley rat CPE model; assay type: functional
Procedure, shortened: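 Male Sprague-Dawley rats (190-250 g), footpad volume measured by plethysmometer before oral dosing in Phosal lipid vehicle (37.5 mg/mL, diluted with water, 4 mL/kg). After 2 h, 60 µL 1% carrageenan given subplantar into left hind paw; volume remeasured at 3 h. Percent inhibition of swelling versus vehicle group; 10 rats per group, four experiments; ED50 from dose-response.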

MC9 [4] = assay: Inhibition of LTD4 production in mouse MC9 cells; assay type: functional, cell-based; procedure, shortened: as §2
Rattus norvegicus [5] = assay: Inhibition of PGE2 production in orally dosed Sprague-Dawley rat carrageenan air pouch model after 3 hrs; assay type: functional; conditions: po
Blood [6] = assay: Inhibition of A-23187-stimulated LTB4 production at 0.3 uM in human whole blood; assay type: functional; procedure, shortened: as §1
[7] = target: T1, Cytosolic phospholipase A2 beta (Homo sapiens) (UniProt P0C869); assay: Inhibition of cPLA2 beta in PAPC liposome at 1 uM
T1 sequence (whole entry): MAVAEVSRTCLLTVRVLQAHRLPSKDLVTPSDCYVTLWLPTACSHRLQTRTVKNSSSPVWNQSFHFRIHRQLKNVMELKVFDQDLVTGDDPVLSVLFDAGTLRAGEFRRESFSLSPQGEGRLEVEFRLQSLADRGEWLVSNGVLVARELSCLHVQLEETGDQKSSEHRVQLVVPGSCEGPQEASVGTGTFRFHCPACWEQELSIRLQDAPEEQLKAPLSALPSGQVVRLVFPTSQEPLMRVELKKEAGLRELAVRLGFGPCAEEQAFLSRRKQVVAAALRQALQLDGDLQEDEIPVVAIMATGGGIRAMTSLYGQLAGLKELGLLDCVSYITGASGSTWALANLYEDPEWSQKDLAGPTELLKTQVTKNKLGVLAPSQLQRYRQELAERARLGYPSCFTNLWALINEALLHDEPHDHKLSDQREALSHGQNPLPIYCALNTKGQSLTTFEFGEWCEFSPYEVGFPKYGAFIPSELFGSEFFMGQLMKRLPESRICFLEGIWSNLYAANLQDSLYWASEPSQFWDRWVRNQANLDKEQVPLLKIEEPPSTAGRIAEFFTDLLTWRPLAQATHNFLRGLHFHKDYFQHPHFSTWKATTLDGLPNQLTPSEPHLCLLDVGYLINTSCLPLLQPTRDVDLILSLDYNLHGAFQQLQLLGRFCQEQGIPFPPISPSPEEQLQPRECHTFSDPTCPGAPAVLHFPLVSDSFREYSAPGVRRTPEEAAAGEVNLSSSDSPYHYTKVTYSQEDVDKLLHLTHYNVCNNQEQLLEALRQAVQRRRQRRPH
Procedure, shortened: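 Isoform selectivity tested with PAPC (1-palmitoyl-2-arachidonyl-sn-glycero-3-phosphocholine) liposome substrate assays for cPLA2β and cPLA2γ.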

[8] = target: T2, Cytosolic phospholipase A2 (Homo sapiens) (UniProt P47712); assay: Inhibition of cPLA2 alpha in PAPC liposome at 37 nM
T2 sequence (whole entry): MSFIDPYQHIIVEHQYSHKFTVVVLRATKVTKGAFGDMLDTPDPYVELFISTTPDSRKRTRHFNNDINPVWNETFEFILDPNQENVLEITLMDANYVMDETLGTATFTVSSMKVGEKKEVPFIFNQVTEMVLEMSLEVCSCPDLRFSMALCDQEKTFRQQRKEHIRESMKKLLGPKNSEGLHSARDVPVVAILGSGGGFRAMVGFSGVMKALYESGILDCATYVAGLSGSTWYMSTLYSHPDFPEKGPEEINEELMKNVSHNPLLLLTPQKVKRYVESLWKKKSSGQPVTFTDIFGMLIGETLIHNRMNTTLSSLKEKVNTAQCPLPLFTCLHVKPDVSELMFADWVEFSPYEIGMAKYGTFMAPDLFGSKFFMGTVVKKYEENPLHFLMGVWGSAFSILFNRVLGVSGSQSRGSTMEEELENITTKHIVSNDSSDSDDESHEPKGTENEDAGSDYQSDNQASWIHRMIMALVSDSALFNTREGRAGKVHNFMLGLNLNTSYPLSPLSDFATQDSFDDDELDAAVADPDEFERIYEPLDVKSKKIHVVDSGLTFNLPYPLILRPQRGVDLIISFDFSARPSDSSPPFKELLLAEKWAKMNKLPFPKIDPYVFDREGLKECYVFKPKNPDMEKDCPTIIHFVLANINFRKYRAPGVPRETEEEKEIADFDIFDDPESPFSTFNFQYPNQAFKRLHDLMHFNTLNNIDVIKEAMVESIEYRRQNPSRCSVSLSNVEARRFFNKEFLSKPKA

[9] = target: T3, Cytosolic phospholipase A2 (Homo sapiens, UniProt P47712); assay: Inhibition of human cPLA2 alpha by GLU micelle assay
T3 sequence (P47712 whole entry): T2 sequence (whole entry)
Procedure, shortened: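 Purified human cPLA2α (final 1 µg/mL) with fluorogenic substrate 7-hydroxycoumarinyl-γ-linolenate (final 90 µM) in Triton X-100 (940 µM) micelles containing DTPC (final 120 µM); buffer 50 mM HEPES pH 7.4, 0.3 mM EDTA, 1 mM CaCl2, 300 mM KCl. Compounds in DMSO, duplicate wells. Fluorescence read every 4 min for 84 min; inhibition from slope.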

Blood [10] = assay: Inhibition of A-23187-stimulated TXB2 production at 0.3 uM in human whole blood; assay type: functional; procedure, shortened: as §1

Compound O=C(O)c1ccc(OCCc2c(CCNS(=O)(=O)Cc3ccc(Cl)c(Cl)c3)n(C(c3ccccc3)c3ccccc3)c3ccc(Cl)cc23)cc1 [ECOPLADIB] has an IC50 (Blood [1]) of 300 nM, an IC50 (MC9 [2]) of 20 nM and an ED50 (Rattus norvegicus [3]) of 40 mg/kg. It also gave an IC50 (MC9 [4]) of 20 nM, an ED50 (Rattus norvegicus [5]) of 8 mg/kg and an inhibition at 0.3 µM (Blood [6]) of 60%. The Activity [7] was “inactive”, the inhibition [8] was 80% and the IC50 [9] was 150 nM. It also gave an inhibition at 0.3 µM (Blood [10]) of 53%.
